# In ChEMBL document CHEMBL2331484, “Synthesis and biological evaluation of scopoletin derivatives” (Bioorg Med Chem, 2013):
# Activity calls are given as the source filed them. No cut-off for these calls is given here.
# Tests used:
# HUVEC [1] = experiment: Antiproliferative activity against HUVEC assessed as growth inhibition rate at 100 uM after 24 hrs by MTT assay; type: functional; conditions: Homo sapiens, read-out: GI
# In short: (§1)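 HUVECs (passages 3–5, primary cord isolates) seeded at 1 × 10⁴ cells/well. Medium replaced with M199 containing 1% FBS plus compound. Viability read by MTT after 24 h. Percent inhibition was calculated from A570 minus A630 of treated versus control wells, and IC50 determined. Triplicate experiments, means ± SEM.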
# HUVEC [2] = experiment: Antiproliferative activity against HUVEC assessed as growth inhibition rate at 10 uM after 24 hrs by MTT assay; type: functional; conditions: Homo sapiens, read-out: GI; in short: as §1
# HUVEC [3] = experiment: Effect on total p38 MAPK level in VEGF-stimulated HUVEC pretreated at 10 to 50 umol/L for 30 mins before VEGF addition by Western blot analysis; type: functional, cell-based; conditions: Homo sapiens
# HUVEC [4] = experiment: Effect on total src level in VEGF-stimulated HUVEC pretreated at 10 to 50 umol/L for 30 mins before VEGF addition by Western blot analysis; type: functional, cell-based; conditions: Homo sapiens
# HUVEC [5] = experiment: Effect on total ERK1/2 level in VEGF-stimulated HUVEC pretreated at 10 to 50 umol/L for 30 mins before VEGF addition by Western blot analysis; type: functional, cell-based; conditions: Homo sapiens
# HUVEC [6] = experiment: Effect on total akt level in VEGF-stimulated HUVEC pretreated at 10 to 50 umol/L for 30 mins before VEGF addition by Western blot analysis; type: functional, cell-based; conditions: Homo sapiens
# [7] = molecular target: MAP kinase p38 (Homo sapiens) (UniProt O15264+Q15759+Q16539+P53778); experiment: Inhibition of VEGF receptor signaling in VEGF-stimulated HUVEC assessed a effect on p38 MAPK phosphorylation pretreated at 10 to 50 umol/L for 30 mins before VEGF addition by Western blot analysis; type: protein assay
# [8] = Inhibition of VEGF receptor signaling in VEGF-stimulated HUVEC assessed a effect on src phosphorylation pretreated at 10 to 50 umol/L for 30 mins before VEGF addition by Western blot analysis; type: cell-based; conditions: Homo sapiens
# [9] = Inhibition of VEGF receptor signaling in HUVEC assessed a inhibition of VEGF-induced Akt phosphorylation pretreated at 10 to 50 umol/L for 30 mins before VEGF addition by Western blot analysis; type: cell-based; conditions: Homo sapiens
# PANC-1 [10] = experiment: Inhibition of MMP-2 protein expression in human PANC1 cells at 10 to 50 umol/L after 24 hrs by SDS-PAGE analysis; type: functional, cell-based
# In short: (§2)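 Gelatin zymography of culture medium from equal numbers of PANC-1 cells exposed to compound for 24 h. Samples run non-reduced and unboiled on 10% polyacrylamide with 1 mg/mL gelatin. Gel washed in 2.5% Triton X-100 buffer, digested 14 h at 37 °C in Tris–HCl/CaCl2/ZnCl2 buffer pH 7.6, then Coomassie-stained. Clear bands imaged.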
# [11] = Inhibition of VEGF receptor signaling in HUVEC assessed a inhibition of VEGF-induced ERK1/2 phosphorylation pretreated at 10 to 50 umol/L for 30 mins before VEGF addition by Western blot analysis; type: cell-based; conditions: Homo sapiens
# PANC-1 [12] = experiment: Inhibition of MMP-9 protein expression in human PANC1 cells at 10 to 50 umol/L after 24 hrs by SDS-PAGE analysis; type: functional, cell-based; in short: as §2
# Gallus gallus [13] = organism: Gallus gallus; experiment: Antiangiogenic activity in chicken embryo chorioallantoic membrane model assessed as inhibition of new blood vessel formation at 10 nmol/egg after 48 hrs by microscopy; type: functional, tissue-based
# In short: (§3)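 Fertilized chicken eggs incubated seven days at 37.5 °C, ~55% humidity, and the air sac membrane was detached. Sterile 5 × 5 mm filter paper soaked with DMSO or compound (5 and 10 nmol/egg) was air-dried and placed on the CAM. Eggs were sealed and reincubated. Fat emulsion (20%) was injected into the CAM and vessels photographed. Three independent experiments.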
# Gallus gallus [14] = organism: Gallus gallus; experiment: Antiangiogenic activity in chicken embryo chorioallantoic membrane model assessed as inhibition of new blood vessel formation at 5 nmol/egg after 48 hrs by microscopy; type: functional, tissue-based; in short: as §3
# HUVEC [15] = experiment: Antiangiogenic activity against HUVEC assessed as inhibition of VEGF-induced branching and network formation at 25 umol/L after 5 hrs by microscopy; type: functional, cell-based; conditions: Homo sapiens
# In short: (§4)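 Matrigel-coated wells gelled 37 °C 30 min. DMSO or compound (final 25 µmol/L) added for 30 min before plating. After 5 h, enclosed complete tubes counted in five random fields by microscopy. Triplicate experiments, means ± SEM.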
# HUVEC [16] = experiment: Antiangiogenic activity against HUVEC assessed as inhibition of VEGF-induced tube formation at 25 umol/L after 5 hrs by microscopy; type: functional, cell-based; conditions: Homo sapiens; in short: as §4
# HuT78 = experiment: Cytotoxicity against human HUT78 cells after 24 hrs by MTT assay; type: functional, cell-based; conditions: HuT78, 24 h
# K562 = experiment: Cytotoxicity against human K562 cells after 24 hrs by MTT assay; type: functional, cell-based; conditions: K562, 24 h
# HL-60 = experiment: Cytotoxicity against human HL60 cells after 24 hrs by MTT assay; type: functional, cell-based; conditions: HL-60, 24 h
# [17] = Cytotoxicity against human SHG44 cells after 24 hrs by MTT assay; type: functional, cell-based; conditions: SHG-44, 24 h
# A-431 = experiment: Cytotoxicity against human A431 cells after 24 hrs by MTT assay; type: functional, cell-based; conditions: A-431, 24 h
# A549 = experiment: Cytotoxicity against human A549 cells after 24 hrs by MTT assay; type: functional, cell-based; conditions: A549, 24 h
# MKN-45 = experiment: Cytotoxicity against human MKN45 cells after 24 hrs by MTT assay; type: functional, cell-based; conditions: MKN-45, 24 h
# HCT-116 = experiment: Cytotoxicity against human HCT116 cells after 24 hrs by MTT assay; type: functional, cell-based; conditions: HCT-116, 24 h
# HepG2 = experiment: Cytotoxicity against human HepG2 cells after 24 hrs by MTT assay; type: functional, cell-based; conditions: HepG2, 24 h
# MDA-MB-231 = experiment: Cytotoxicity against human MDA-MB-231 cells after 24 hrs by MTT assay; type: functional, cell-based; conditions: MDA-MB-231, 24 h
# MDA-MB-435 = experiment: Cytotoxicity against human MDA-MB-435 cells after 24 hrs by MTT assay; type: functional, cell-based; conditions: MDA-MB-435, 24 h
# BXPC-3 = experiment: Cytotoxicity against human BxPC3 cells after 24 hrs by MTT assay; type: functional, cell-based; conditions: BXPC-3, 24 h
# PANC-1 [18] = experiment: Cytotoxicity against human PANC1 cells after 24 hrs by MTT assay; type: functional, cell-based; conditions: PANC-1, 24 h
# PBMC = experiment: Cytotoxicity against human PBMC after 24 hrs by MTT assay; type: cell-based
# HUVEC [19] = experiment: Antiproliferative activity against HUVEC assessed as growth inhibition rate after 24 hrs by MTT assay; type: functional, cell-based; conditions: Homo sapiens; in short: as §1
# HUVEC [20] = experiment: Antiangiogenic activity against HUVEC assessed as inhibition of VEGF-induced migration at 25 umol/L after 20 hrs by microscopy; conditions: Homo sapiens
# HUVEC [21] = experiment: Antiangiogenic activity against HUVEC assessed as inhibition of VEGF-induced cell migration at 25 umol/L after 20 hrs by Boyden chamber assay; type: functional, cell-based; conditions: Homo sapiens
# In short: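 Boyden chamber, 8.0 µm membrane. HUVECs at 80% confluence serum-starved 12 h in basal medium and suspended at 1 × 10⁶ cells/mL. Pre-treated 30 min at room temperature with DMSO or compound (final 25 µmol/L). After 20 h cells fixed, stained, and counted in five random fields. Triplicate experiments.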
smiles,measurement,setting,value
COc1cc2ccc(=O)oc2cc1OCCNC(C)C,inhibition of growth at 100 µM,HUVEC [1],0.1%
same,inhibition of growth at 10 µM,HUVEC [2],0.1%
COc1cc2ccc(=O)oc2cc1OCC(O)CN1CCOCC1 (stereo not drawn),inhibition of growth at 100 µM,HUVEC [1],0.1%
same,inhibition of growth at 10 µM,HUVEC [2],0.4%
COc1cc2ccc(=O)oc2cc1OCC(O)CN1CCCCC1 (stereo not drawn),Activity,HUVEC [3],inactive
same,Activity,HUVEC [4],inactive
same,Activity,HUVEC [5],inactive
same,Activity,HUVEC [6],inactive
same,inhibition,[7],inactive
same,inhibition,[8],inactive
same,inhibition,[9],Active
same,inhibition,PANC-1 [10],Active
same,inhibition,[11],Active
same,inhibition,PANC-1 [12],Active
same,inhibition,Gallus gallus [13],Active
same,inhibition,Gallus gallus [14],Active
same,inhibition,HUVEC [15],Active
same,inhibition,HUVEC [16],Active
same,IC50,HuT78,46.6 µM
same,IC50,K562,43.7 µM
same,IC50,HL-60,30.2 µM
same,IC50,[17],42.8 µM
same,IC50,A-431,93.9 µM
same,IC50,A549,42.7 µM
same,IC50,MKN-45,78.9 µM
same,IC50,HCT-116,26.1 µM
same,IC50,HepG2,83.9 µM
same,IC50,MDA-MB-231,51.6 µM
same,IC50,MDA-MB-435,63 µM
same,IC50,BXPC-3,35 µM
same,IC50,PANC-1 [18],> 100 µM
same,IC50,PBMC,> 100 µM
same,IC50,HUVEC [19],24.2 µM
same,inhibition of growth at 100 µM,HUVEC [1],80.7%
same,inhibition of growth at 10 µM,HUVEC [2],31.4%
same,inhibition,HUVEC [20],Active
COc1cc2ccc(=O)oc2cc1O [SCOPOLETIN],inhibition,PANC-1 [10],Active
same,inhibition,PANC-1 [12],Active
same,inhibition,HUVEC [15],inactive
same,inhibition,HUVEC [16],inactive
same,inhibition,HUVEC [21],inactive
same,IC50,HuT78,> 100 µM
same,IC50,K562,> 100 µM
same,IC50,HL-60,> 100 µM
same,IC50,[17],> 100 µM
same,IC50,A-431,> 100 µM
same,IC50,A549,> 100 µM
same,IC50,MKN-45,> 100 µM
same,IC50,HCT-116,> 100 µM
same,IC50,HepG2,> 100 µM
same,IC50,MDA-MB-231,> 100 µM
same,IC50,MDA-MB-435,> 100 µM
same,IC50,BXPC-3,> 100 µM
same,IC50,PANC-1 [18],> 100 µM
same,IC50,PBMC,> 100 µM
same,inhibition of growth at 100 µM,HUVEC [1],2.1%
same,inhibition of growth at 10 µM,HUVEC [2],0%
same,inhibition,HUVEC [20],inactive
COc1cc2ccc(=O)oc2cc1OCCCCl,inhibition of growth at 100 µM,HUVEC [1],9.4%
same,inhibition of growth at 10 µM,HUVEC [2],0.1%
COc1cc2ccc(=O)oc2cc1OCCN1CCOCC1,inhibition of growth at 100 µM,HUVEC [1],1.9%
same,inhibition of growth at 10 µM,HUVEC [2],0%
COc1cc2ccc(=O)oc2cc1OCC(O)CN1CCN(C)CC1 (stereo not drawn),inhibition of growth at 100 µM,HUVEC [1],3.4%
same,inhibition of growth at 10 µM,HUVEC [2],0.1%
COc1cc2ccc(=O)oc2cc1OCC(=O)c1ccc(F)cc1,inhibition of growth at 100 µM,HUVEC [1],16.6%
same,inhibition of growth at 10 µM,HUVEC [2],3.6%
COc1cc2ccc(=O)oc2cc1OCC(=O)c1ccccc1,IC50,HUVEC [19],62.4 µM
same,inhibition of growth at 100 µM,HUVEC [1],83.6%
same,inhibition of growth at 10 µM,HUVEC [2],3.4%
COc1cc2ccc(=O)oc2cc1OCC(=O)c1ccc([N+](=O)[O-])cc1,inhibition of growth at 100 µM,HUVEC [1],27.2%
same,inhibition of growth at 10 µM,HUVEC [2],4.1%
COc1cc2ccc(=O)oc2cc1OCCCl,inhibition of growth at 100 µM,HUVEC [1],3.3%
same,inhibition of growth at 10 µM,HUVEC [2],0.3%
